Experimental data as given in ChEMBL document CHEMBL1148326, “Chemometric studies on the bactericidal activity of quinolones via an extended VolSurf approach” (2004).

How the values were obtained:
Assay type in all cases: functional
Pseudomonas aeruginosa = experiment: Antibacterial activity was evaluated against Pseudomonas aeruginosa
Procedure, shortened: (§1)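 MIC against aerobic bacteria, measured at Bayer AG, by standard agar dilution or broth microdilution per NCCLS M7-A5 guidelines. MIC taken as lowest concentration visibly inhibiting growth after in vitro incubation, read when untreated culture growth becomes visible; expressed as log 1/C.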

Escherichia coli = experiment: Antibacterial activity was evaluated against Escherichia coli; procedure, shortened: as §1
Enterococcus faecalis [1] = experiment: Antibacterial activity was evaluated against Enterococcus faecalis; procedure, shortened: as §1
Staphylococcus aureus = experiment: Antibacterial activity was evaluated against Staphylococcus aureus; procedure, shortened: as §1
Enterococcus faecalis [2] = experiment: Antibacterial activity evaluated against Enterococcus faecalis; procedure, shortened: as §1

Structure (SMILES): C[C@@]12CN(c3c(F)cc4c(=O)c(C(=O)O)cn(C5C[C@@H]5F)c4c3F)C[C@@H]1CCCN2 (some centres not stated)
- Log 1/C (Pseudomonas aeruginosa): 6.25
- Log 1/C (Escherichia coli): 7.46
- Log 1/C (Enterococcus faecalis [1]): 6.86
- Log 1/C (Staphylococcus aureus): 7.16

Structure (SMILES): C[C@H]1COc2c(N3CCN(C)CC3)c(F)cc3c(=O)c(C(=O)O)cn1c23.C[C@H]1COc2c(N3CCN(C)CC3)c(F)cc3c(=O)c(C(=O)O)cn1c23.O [LEVOFLOXACIN]
- Log 1/C (Pseudomonas aeruginosa): 6.2
- Log 1/C (Escherichia coli): 7.41
- Log 1/C (Staphylococcus aureus): 6.5
- Log 1/C (Enterococcus faecalis [2]): 6.2

Structure (SMILES): CCn1cc(C(=O)O)c(=O)c2cc(F)c(N3CCNC(C)C3)c(F)c21 (configuration not stated) [LOMEFLOXACIN]
- Log 1/C (Pseudomonas aeruginosa): 5.85
- Log 1/C (Escherichia coli): 7.07
- Log 1/C (Staphylococcus aureus): 5.85
- Log 1/C (Enterococcus faecalis [2]): 5.24

Structure (SMILES): COc1c(N2C[C@@H]3CCCN[C@@H]3C2)c(F)cc2c(=O)c(C(=O)O)cn(C3CC3)c12 [MOXIFLOXACIN]
- Log 1/C (Pseudomonas aeruginosa): 5.64
- Log 1/C (Escherichia coli): 7.46
- Log 1/C (Enterococcus faecalis [1]): 6.55
- Log 1/C (Staphylococcus aureus): 7.16

Structure (SMILES): CCn1cc(C(=O)O)c(=O)c2cc(F)c(N3CCNCC3)cc21 [NORFLOXACIN]
- Log 1/C (Pseudomonas aeruginosa): 5.85
- Log 1/C (Escherichia coli): 6.76
- Log 1/C (Staphylococcus aureus): 5.55
- Log 1/C (Enterococcus faecalis [2]): 5.55

Structure (SMILES): CCn1cc(C(=O)O)c(=O)c2cc(F)c(N3CCN(C)CC3)cc21 [PEFLOXACIN]
- Log 1/C (Pseudomonas aeruginosa): 5.82
- Log 1/C (Escherichia coli): 7.05
- Log 1/C (Staphylococcus aureus): 6.12
- Log 1/C (Enterococcus faecalis [2]): 5.52

Structure (SMILES): N[C@@H]1CN(c2c(F)cc3c(=O)c(C(=O)O)cn([C@@H]4C[C@@H]4F)c3c2Cl)CC12CC2 [SITAFLOXACIN ANHYDROUS]
- Log 1/C (Pseudomonas aeruginosa): 6.84
- Log 1/C (Escherichia coli): 8.04
- Log 1/C (Staphylococcus aureus): 7.74
- Log 1/C (Enterococcus faecalis [2]): 7.45

Structure (SMILES): C[C@@H]1CN(c2c(F)c(N)c3c(=O)c(C(=O)O)cn(C4CC4)c3c2F)C[C@H](C)N1 [SPARFLOXACIN]
- Log 1/C (Pseudomonas aeruginosa): 5.59
- Log 1/C (Escherichia coli): 7.42
- Log 1/C (Staphylococcus aureus): 6.8
- Log 1/C (Enterococcus faecalis [2]): 6.2
